HKDC1 inh: HKDC1 hexokinase inhibitors, primary screen, biochemical, fluorescence, uHTS. Q2TB90. recombinant HKDC1, G6PDH/diaphorase resazurin coupled fluorescence. inhibition, % at 20 µM. 0.16% of 340,000 active. AID 493160, 2011;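 active means inhibition above about 35% when tested at 20 µM, limit read from the data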;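 further: plate controls were DMSO wells with enzyme for no effect and DMSO wells lacking enzyme for full effect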
Target sequence (Q2TB90 whole entry, looked up): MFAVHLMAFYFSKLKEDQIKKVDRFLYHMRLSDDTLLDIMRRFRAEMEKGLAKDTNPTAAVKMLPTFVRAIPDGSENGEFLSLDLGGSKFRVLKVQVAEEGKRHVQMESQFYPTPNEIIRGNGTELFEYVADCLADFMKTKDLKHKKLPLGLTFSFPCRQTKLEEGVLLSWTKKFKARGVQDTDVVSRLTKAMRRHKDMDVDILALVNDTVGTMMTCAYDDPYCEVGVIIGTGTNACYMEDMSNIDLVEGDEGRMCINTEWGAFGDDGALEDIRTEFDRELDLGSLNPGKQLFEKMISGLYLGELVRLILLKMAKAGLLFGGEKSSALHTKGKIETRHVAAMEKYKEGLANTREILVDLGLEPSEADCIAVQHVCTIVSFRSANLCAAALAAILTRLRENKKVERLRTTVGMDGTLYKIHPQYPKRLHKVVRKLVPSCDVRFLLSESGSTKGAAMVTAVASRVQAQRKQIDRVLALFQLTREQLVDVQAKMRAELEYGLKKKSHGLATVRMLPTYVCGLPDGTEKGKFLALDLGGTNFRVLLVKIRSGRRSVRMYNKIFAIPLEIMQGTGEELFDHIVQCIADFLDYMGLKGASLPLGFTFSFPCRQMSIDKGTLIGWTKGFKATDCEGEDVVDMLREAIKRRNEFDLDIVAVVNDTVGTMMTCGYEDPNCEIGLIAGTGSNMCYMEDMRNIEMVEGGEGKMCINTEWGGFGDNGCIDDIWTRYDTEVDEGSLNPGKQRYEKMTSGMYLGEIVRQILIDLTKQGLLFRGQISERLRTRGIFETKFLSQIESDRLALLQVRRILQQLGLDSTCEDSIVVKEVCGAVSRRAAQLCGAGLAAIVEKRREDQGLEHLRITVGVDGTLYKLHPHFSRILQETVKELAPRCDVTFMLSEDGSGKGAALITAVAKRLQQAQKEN
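Test system: HK5 enzyme. Quantity: 5 µg/mL HK5 final. Reagent: glucose and ATP substrates. Schedule: 90 min reaction incubation at room temperature, dark. Technique: resazurin-to-resorufin fluorescence via G6PDH and diaphorase coupling, 525/613 nm. Control set: DMSO wells with and without enzyme mix.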
PfG6PD inh: PfG6PD enzyme inhibitors, primary screen, biochemical, fluorescence intensity, uHTS. PfGluPho enzyme, NADPH resazurin-diaphorase fluorescence. inhibition, % at 20 µM. glucose-6-phosphate dehydrogenase-6-phosphogluconolactonase (Plasmodium falciparum 3D7). 0.78% of 350,000 active. AID 504690, 2011;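 active means inhibition reaching at least a set limit at 20 µM in the primary screen, cut at about 59% in these data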;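 further: 0% = DMSO wells with substrate and 100% = DMSO wells lacking glucose-6-phosphate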
Neddyl block: inhibitors of cullin neddylation, primary screen, biochemical, TR-FRET, uHTS, NAE and Ubc12 | inhibition, % at 25 µM | 0.58% of 360,000 active | AID 651699, 2012; in the data active means inhibition above about 36%
PfM18AAP inh-1: PfM18AAP inhibitors, malaria aminopeptidase, primary screen, biochemical, QFRET, recombinant enzyme; inhibition, % at 7.35 µM; M18 aspartyl aminopeptidase (Plasmodium falciparum 3D7); 1.2% of 290,000 active; H-Glu-NHMec fluorogenic cleavage;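 active means inhibition above the campaign mean inhibition over all tested compounds plus 3 SD, cut at about 28% in these data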;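 further: 0% = plate median of test compound wells and 100% = 2 mM ZnCl2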
PfM18AAP inh-2: PfM18AAP inhibitors, malaria aminopeptidase, confirmation, biochemical, QFRET, recombinant enzyme, triplicate | shares compounds with PfM18AAP inh-1 | H-Glu-NHMec fluorogenic cleavage | inhibition, % at 7.35 µM | 28% of 2,400 active;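 active means mean inhibition over replicate wells above the hit cutoff set for the earlier primary screen, cut at about 29% in these data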;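 further: 0% = median of test compound wells and 100% = 2 mM ZnCl2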
CTSL1 confirm: cathepsin L1 inhibitors, retest, confirmation, counter-screen for PFM18AAP inhibitor project, biochemical, QFRET, triplicate; purified cathepsin L1, Z-Leu-Arg-MCA fluorescence; shares compounds with PfM18AAP inh-1; inhibition, % at 5.96 µM; 2,400 tested, under 10 active;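 active means average inhibition across replicates above the hit cutoff set in the earlier primary screen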;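 further: 0% = median of test compound wells and 100% = Z-Phe-Ala-diazomethylketone 1 µM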
Numbers without * were called inactive; x = not tested or not shown. Hits are enriched below; roughly 2.2% of the tested compounds scored in any of these assays.

SMILES | HKDC1 inh | PfG6PD inh | Neddyl block | PfM18AAP inh-1 | PfM18AAP inh-2 | CTSL1 confirm
CCOC(=O)c1c(-c2cccs2)csc1N | 0 | 22 | -1 | 36* | -42 | -2
C[C@H](CO)N1C[C@H](C)[C@@H](CN(C)Cc2ccncc2)Oc2c(NC(=O)C3CC3)cccc2C1=O | -6 | 1 | -9 | x | x | x
CCOC(=O)[C@@H]1[C@H]2COc3ccc(Br)cc3[C@H]2N2C(=O)N(c3cccc(Cl)c3)C(=O)[C@]12C | -1 | 7 | -7 | 7 | x | x
NS(=O)(=O)c1ccc(NC(=S)NCCc2ccccc2)cc1 | -10 | 53 | -1 | 41* | 7 | 4
CC(Sc1nc(C(C)(C)C)cc(-c2ccccc2)c1C#N)C(=O)Nc1ccccc1 (stereo unspecified) | -7 | 46 | -53 | 33* | -18 | -1
Clc1ccc(C2Nc3cccc4cccc(c34)N2)cc1Cl | 6 | 30 | 1 | 36* | -24 | -5
COc1ccc(N2CCN(C(=O)COC(=O)CCc3ccccc3)CC2)cc1 | 2 | -4 | 6 | x | x | x
O=C(Nn1cnnc1)c1ccc(F)c(S(=O)(=O)N2CCCCC2)c1 | -5 | -10 | 0 | 47* | 53* | 2
COc1cc(NC(=S)N2CCN(CCO)CC2)c(OC)cc1Cl | -12 | 24 | -1 | 4 | x | x
O=C(Nn1cnnc1)C(c1ccccc1)c1ccccc1 | -8 | -3 | -3 | 43* | 21 | -9
O=C(CN1CCN(c2ccccc2F)CC1)c1ccc(O)c(O)c1 | -4 | -15 | -1 | 60* | 37* | 2
O=c1[nH]c(/C=C\c2ccc(O)c(O)c2)nc(O)c1[N+](=O)[O-] | 0 | 1 | -3 | 78* | 76* | 4
O=C(CN1c2cccc3cccc(c23)S1(=O)=O)N1CCN(c2ccc(F)cc2)CC1 | 10 | 4 | 36 | x | x | x
Nc1ccc([N+](=O)[O-])cc1C(=O)NNC(=O)c1ccco1 | -2 | 4 | -16 | 33* | 14 | 3
CC1(C)Oc2ccc3ccc(=O)oc3c2C[C@H]1O[C@@H]1O[C@H](CO)[C@@H](O)[C@H](O)[C@H]1O | -6 | 0 | x | x | x | x
CCOC(=O)c1c(C)n(C)c2ccc(OC(=O)c3ccc(N4C(=O)CCC4=O)cc3)cc12 | 16 | -19 | 3 | 57* | -58 | 2
Oc1ccc(/C=N/N(c2ccccc2)c2ccccc2)c(O)c1O | x | x | 5 | 48* | -15 | -8
Cc1cc(OCC(=O)Nn2cnnc2)ccc1Br | -9 | -20 | 2 | 56* | 59* | -7
COc1cccc(C(=O)N(C)Cc2c(C)nn(C3CCS(=O)(=O)C3)c2C)c1 (stereo unspecified) | -5 | -1 | -22 | x | x | x
O=C(O)c1cc(S(=O)(=O)Nc2ccc3oc(=O)sc3c2)ccc1O | 9 | -6 | x | 51* | x | x
COc1cccc(C(=O)n2cnnc2N)c1OC | -13 | -1 | -8 | 56* | 51* | -3
CCCCn1c(N)c(N(CC(C)C)C(=O)c2c(CC)noc2C)c(=O)[nH]c1=O | -7 | -13 | 7 | x | x | x
O=C1N/C(=N/NC(=O)c2cccc3ccccc23)S/C1=C\c1ccccc1OCc1ccccc1 | -12 | -44 | x | -12 | x | x
CC(C)C1OC(CCc2ccccc2)Cc2[nH][nH]c(=O)c21 (stereo unspecified) | x | x | 1 | x | x | x
CC(C)N1CCN(CCCc2ccccc2)CC1CCO (stereo unspecified) | 7 | 4 | -9 | 1 | x | x
SMILES | HKDC1 inh | PfG6PD inh | Neddyl block | PfM18AAP inh-1 | PfM18AAP inh-2 | CTSL1 confirm
COC(=O)CNC(=O)CN1c2cccc3cccc(c23)S1(=O)=O | -1 | 21 | x | 1 | x | x
CC1=C(c2ccccc2)SC2=NCCN21 | 8 | 3 | 11 | -7 | x | x
O=C(O)c1cc(O)ccc1NC(=O)C(c1ccccc1)c1ccccc1 | -2 | -12 | x | 6 | x | x
Oc1ccc(C=NNc2nc3ccccc3s2)c(O)c1 | 16 | 25 | 36 | x | x | x
S=C(c1ccc(-c2ccc(Cl)c(Cl)c2)o1)N1CCOCC1 | -2 | 32 | -12 | 1 | x | x
O=c1c(OC2OC(CO)C(O)C(O)C2O)c(-c2ccc(O)c(O)c2)oc2cc(O)cc(O)c12 (stereo unspecified) | 0 | -22 | -36 | 62* | 46* | 1
O=C(COc1ccc(S(=O)(=O)N2CCOCC2)cc1)N1CCN(c2ccccc2)CC1 | -1 | -7 | 6 | 6 | x | x
COc1cc(C(Nc2ccccn2)c2ccc3ccc(C)nc3c2O)cc(OC)c1O (stereo unspecified) | 8 | 59 | 20 | 30* | x | x
Cc1ccc(C)c(C(=O)n2cnnc2N)c1 | -2 | -6 | -3 | 35* | 51* | -2
COc1cc(C2CC(=O)N3CN(c4ccccc4C)CSC3=C2C#N)cc(OC)c1OC (stereo unspecified) | x | x | x | 33* | x | x
Cc1ccc(/C=C2\SC(=S)N(/N=C/c3cc([N+](=O)[O-])ccc3O)C2=O)o1 | -12 | 51 | -29 | 40* | -5 | 7
NS(=O)(=O)c1ccc(NC(=S)NCc2ccc(Cl)cc2)cc1 | -7 | 56 | -2 | 35* | 11 | 2
Cc1ccc(C(=O)N2CCCCC2)cc1NC1=C(Cl)C(=O)N(Cc2ccccc2)C1=O | 6 | -14 | -24 | x | x | x
COc1ccc(CNC(=O)c2ccc3c(c2)N(C)C(=O)CS3=O)cc1 (stereo unspecified) | -2 | 41 | 0 | 47* | -15 | 5
Cc1nn(-c2ccccc2)c2c1C(c1ccc([N+](=O)[O-])cc1)C(C#N)=C(N)O2 (stereo unspecified) | 3 | 13 | -27 | 28 | 0 | -1
Cc1ccc(C)c2c1[nH]c1ccccc12 | 3 | 21 | 10 | 2 | x | x
CSc1ccc(C(=S)N2CCN(C(c3ccccc3)c3ccccc3)CC2)cc1 | -2 | 56 | -4 | 41* | -5 | -1
Cc1cc(C[n+]2ccsc2N)c2ncccc2c1 | -5 | 19 | -9 | -3 | x | x
CC(C)C1C(C#N)=C(N)SC(N)=C1C#N | -2 | 12 | -22 | 19 | x | x
COc1ccc(C(=O)Nc2ccc3c(c2)C(=O)c2ccccc2C3=O)cc1OC | 9 | 0 | -7 | -3 | x | x
O=C(/C=C/c1ccccc1)c1cc(Br)ccc(=O)c1O | 16 | 49 | -25 | 54* | -29 | -1
O=C(NC1CCCCC1)C(c1ccc(O)c(O)c1)N(C(=O)Cn1nnc2ccccc21)c1cccc(O)c1 (stereo unspecified) | -4 | -5 | 1 | 86* | 83* | -2
COc1ccc(/C=C2\SC(=O)N(CC(=O)NN3CCN(C)CC3)C2=O)cc1OC | 0 | 6 | -31 | 37* | -53 | 4
CCCNC(=O)CN1C(=O)NC(c2ccccc2)(c2ccccc2)C1=O | 1 | -15 | 13 | -3 | x | x
CCn1c(=O)[nH]c(=O)c2c(N)c(C(=O)c3cc(F)ccc3F)sc21 | 0 | 16 | -13 | 4 | x | x

Screens from PubChem.
